Results published in ChEMBL document CHEMBL4393705, “New chalcone-sulfonamide hybrids exhibiting anticancer and antituberculosis activity” (Eur J Med Chem, 2019).

Assays:
Type in all cases: functional
[1] = test system: 786-0; experiment: Anticancer activity against human 786-O cells assessed as increase in cell death at 10 uM after 48 hrs by SRB assay relative to control
How it was run: (§1)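 NCI-60 single-dose screen at 10 µM in RPMI-1640 with 5% FBS and 2 mM glutamine. Exposure was 48 h at 37°C, 5% CO2, with time-zero plates fixed at dosing. Read-out was TCA fixation and SRB at 515 nm. Growth percent = (Ti−Tz)/Tz×100 where Ti<Tz, so negative values mean net cell loss.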

[2] = test system: OVCAR-4; experiment: Anticancer activity against human OVCAR4 cells assessed as cell growth inhibition measured after 48 hrs by SRB assay; conditions: OVCAR-4, 48 h
How it was run: (§2)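 NCI-60 five-dose screen at 100, 10, 1.0, 0.1 and 0.01 µM final. Cells in RPMI-1640 with 5% FBS and 2 mM glutamine were seeded 24 h ahead at 37°C, 5% CO2. Compound exposure was 48 h, followed by TCA fixation and SRB staining, read at 515 nm. GI50 is the concentration giving 50% lower net protein increase than control, using time-zero plates.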

[3] = test system: NCI/ADR-RES; experiment: Anticancer activity against human NCI/ADR-RES cells assessed as cell growth inhibition measured after 48 hrs by SRB assay; how it was run: as §2
[4] = test system: NCI-H322M; experiment: Anticancer activity against human NCI-H322M cells assessed as cell growth inhibition measured after 48 hrs by SRB assay; how it was run: as §2
[5] = test system: PC-3; experiment: Anticancer activity against human PC3 cells assessed as increase in cell death at 10 uM after 48 hrs by SRB assay relative to control; how it was run: as §1
[6] = test system: RPMI-8226; experiment: Anticancer activity against human RPMI8226 cells assessed as increase in cell death at 10 uM after 48 hrs by SRB assay relative to control; how it was run: as §1
[7] = test system: HT-29; experiment: Anticancer activity against human HT-29 cells assessed as cell growth inhibition measured after 48 hrs by SRB assay; conditions: HT-29, 48 h; how it was run: as §2
[8] = test system: HCT-116; experiment: Anticancer activity against human HCT116 cells assessed as increase in cell death at 10 uM after 48 hrs by SRB assay relative to control; how it was run: as §1
[9] = test system: Mycolicibacterium smegmatis; experiment: Antibacterial activity against Mycobacterium smegmatis MC2 155 measured after 48 hrs by agar dilution SPOTi assay; conditions: MC2 155, 48 h
How it was run: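 SPOTi agar dilution on Middlebrook 7H10 without OADC. Cells were passaged in Middlebrook 7H9 and then spotted. Compounds were tested at 100, 50, 20, 10 and 5 mg/L, with kanamycin as positive control. Plates were incubated 48 h at 37°C. MIC was taken as the lowest concentration with no visible growth.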

[10] = test system: HOP-92; experiment: Anticancer activity against human HOP92 cells assessed as increase in cell death at 10 uM after 48 hrs by SRB assay relative to control; how it was run: as §1
[11] = test system: M14; experiment: Anticancer activity against human M14 cells assessed as increase in cell death at 10 uM after 48 hrs by SRB assay relative to control; how it was run: as §1
[12] = test system: U-251; experiment: Anticancer activity against human U251 cells assessed as increase in cell death at 10 uM after 48 hrs by SRB assay relative to control
How it was run: (§3)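 NCI single-dose screen at 10 µM. Cells in RPMI-1640 with 5% FBS and 2 mM L-glutamine, preincubated 24 h, then exposed 48 h at 37°C, 5% CO2. Protein measured by TCA fixation and SRB staining, absorbance 515 nm. Growth percent is calculated against time-zero and untreated control plates; negative values indicate net cell loss.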

[13] = test system: K562; experiment: Anticancer activity against human K562 cells assessed as tumour cell growth at 10 uM after 48 hrs by SRB assay relative to control
How it was run: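 NCI 60-line primary screen at a single 10 μM dose in RPMI-1640 with 5% FBS and 2 mM L-glutamine. Cells were preincubated 24 h at 37 °C in 5% CO₂, with time-zero plates fixed with TCA. Compounds (DMSO, diluted in gentamicin medium) were incubated 48 h, then cells TCA-fixed and stained with 0.4% SRB (A515). Growth percent was derived from time-zero, control and treated absorbances.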

[14] = test system: SF-539; experiment: Anticancer activity against human SF539 cells assessed as increase in cell death at 10 uM after 48 hrs by SRB assay relative to control; how it was run: as §3

| SMILES | Activity [1] | GI50 [2] | LC50 [2] | GI50 [3] | LC50 [3] | GI50 [4] | LC50 [4] | Activity [5] | Activity [6] | GI50 [7] | LC50 (concentration giving 50% net cell kill) [7] | Activity [8] | MIC [9] | Activity [10] | Activity [11] | Activity [12] | Activity [13] | Activity [14] |
| --- | --- | --- | --- | --- | --- | --- | --- | --- | --- | --- | --- | --- | --- | --- | --- | --- | --- | --- |
| COc1ccc(C(=O)/C=C/c2ccc(Cl)cc2)cc1S(N)(=O)=O | 30.67% | 3.47 µM | 40.4 µM | 3.64 µM | > 100 µM | 2.04 µM | 28.8 µM | 55.63% | 31.74% | 3.26 µM | 84 µM | 78.33% | > 175 µM | 26.57% | 57.32% |  |  |  |
| COc1ccc(C(=O)/C=C/c2ccc(Cl)cc2)cc1S(=O)(=O)Nc1c(N)nc(SC)[nH]c1=O |  | 4.5 µM | 43.6 µM | 40.1 µM | > 100 µM | 2.38 µM | 28 µM |  |  | 2.93 µM | 45.3 µM |  | > 175 µM |  |  | 4.2% | 3.84% | 5.49% |
